Assay: Toxicity liver stage against HepG2, at 10uM
Type: cell-based
Set-up: test concentration 10 uM, cell line HepG2-A16-CD81EGFP
Details: human, HepG2-A16-CD81EGFP cells; read-out: INHIBITION
Method in brief: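 Uninfected HepG2-A16-CD81EGFP cells, 3 × 10^3 per well, 1536-well, plated on prespotted compound at 10 μM final, parasite-free screening media added to match infected plates; puromycin 10 μM positive, DMSO 0.5% negative; run in parallel with 48 h PbLuc assay at 37 °C, 5% CO2; viability by CellTiter-Glo luminescence, normalized to controls.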

Row | SMILES | cytotoxicity at 10 µM
1 | CC(O)CN1CCC(CNCc2cccc(C(F)(F)F)c2)CC1 (configuration not stated) | -15.2%
2 | Cc1nc(N2CCCN(c3ncccn3)CC2)c2cnn(C)c2n1 | 0.977%
3 | COc1ccc(CNC(=O)CCN2C[C@@H](C)[C@](O)(C3CC3)C2)cc1 | -12.5%
4 | COCc1cc(N2CCc3onc(-c4cccc(OC)c4)c3C2)ncn1 | 14.4%
5 | CN(C)CCOCC1CN(C(=O)[C@H]2CCCO2)Cc2ccnn2C1 (some centres not stated) | -0.422%
6 | O=C(c1cnccn1)N1C[C@@H](OCc2ccncc2)[C@@H]2OCCC[C@@H]21 | -2.91%
7 | CCN(Cc1nc(C)no1)C(=O)C1CC(=O)N(Cc2cccnc2)C1 (configuration not stated) | 4.03%
8 | CCc1nnc2n1CCN(C(=O)c1cc3ccccc3[nH]1)C2 | 4.38%
9 | Cc1noc(C)c1CN(C)C(=O)NC1CCN(c2ncccn2)CC1 | -19.1%
10 | Cc1cc(C(=O)NCC(O)c2ccc(Cl)s2)c(C)o1 (configuration not stated) | -6.82%
11 | Cc1ccc(C(=O)N2C[C@@H]3CN(c4ncccn4)C[C@@H]3C2)cc1 | 9.34%
12 | CC(C)c1nc(C2CCCN(C(=O)Cn3ccccc3=O)C2)no1 (configuration not stated) | -16.3%
13 | Cc1noc([C@H]2C[C@H]3CN(C(=O)Cc4ccsc4)CC[C@H]3O2)n1 | -1.68%
14 | Cn1cccc1-c1cc(C(=O)N2CCCC2c2cccnc2)[nH]n1 (configuration not stated) | -9.32%
15 | CC(C)n1ccnc1C1CCN(Cc2ccc(Cl)c(F)c2)CC1 | -3.59%
16 | COc1ncccc1NC(=O)N1CCC(c2ccc(O)cc2)CC1 | 4.87%
17 | COCC(=O)N1CCC2(COCc3cnc(N4CCOCC4)nc32)C1 (configuration not stated) | -65%
18 | NC(=O)N1CCC(C(=O)NC2CCc3nccn3C2)CC1 (configuration not stated) | -2.09%
19 | CCOC(C)c1nccn1Cc1c(C)noc1C (configuration not stated) | 3.11%
20 | Cc1oncc1C(=O)N1CCC(O)(CN2CCOCC2)C(C)(C)C1 (configuration not stated) | -5.26%
21 | O=C1NCC2(CCCN(C(=O)c3ccc4c(c3)CCO4)C2)O1 (configuration not stated) | 2.32%

Row | SMILES | cytotoxicity at 10 µM
22 | CC(C)(C)c1nnc2n1C(C(=O)N1CCN(c3ncccn3)CC1)CC2 (configuration not stated) | -7.46%
23 | COc1cc(CNC(C)Cn2ccnc2)cc2c1OCCO2 (configuration not stated) | -94.1%
24 | CCCN(CCC)C(=O)c1cnn(C)c1C | -128%
25 | c1ccc(OC2CCCC2)c(CNC2CCc3ncnn3C2)c1 (configuration not stated) | -5.43%
26 | Cc1ncsc1-c1nc(CC2CCN(C)CC2)nn1Cc1ccccc1 | 10.2%
27 | COc1ccc(CC(=O)Nc2c(C)nc(N3CCCC3)nc2C)cc1 | 2.05%
28 | Cc1ccccc1C(C)NC(=O)CSCC#N (configuration not stated) | -10.2%
29 | O=C(O)c1ccc(S(=O)(=O)Nc2ccccc2F)c(F)c1 | 5.51%
30 | CC(C)NC1CCc2c(ccc(=O)n2CCN2CCOCC2)C1 (configuration not stated) | 7.64%
31 | COc1ccc(S(=O)(=O)NCC(C)(O)c2cccs2)cc1Cl (configuration not stated) | -11.5%
32 | O=C(NC1CCC1)[C@H]1C[C@H]2CN(C(=O)Nc3ccc(F)cc3)C[C@@H]1O2 | 7.2%
33 | CN(C)c1ncccc1CNC(=O)N1CCN(C)c2ccccc2C1 | 4.72%
34 | CC(C)c1ccc(OCCC(=O)N2CCC(C(=O)N(C)C)CC2)cc1 | -17.5%
35 | CNc1nc(C)c(C(=O)N2CCCCC2CCN2CCOCC2)s1 (configuration not stated) | -2.06%
36 | Cc1ccc(NC2CCN(C(=O)CCc3ccsc3)CC2)nn1 | 4.3%
37 | COCCn1ccc2cc(NC(=O)N(C)C(C)CSC)ccc21 (configuration not stated) | 0.08%
38 | Cc1noc(C)c1CCC(=O)NC(C)c1nnc2n1CCC2 (configuration not stated) | -3.39%
39 | CC(C)c1nnc(CN2CCN(CC(O)c3ccccc3)CC2)o1 (configuration not stated) | -7.03%
40 | CCOC(C)C(=O)N1CCCN(Cc2csc(CC)n2)CC1 (configuration not stated) | -13%
41 | N#Cc1ccccc1CNC(C(=O)N1CCOCC1)c1ccccc1 (configuration not stated) | 11%
42 | CC(C)(C)c1csc(C2CCCCN2C(=O)CCn2cncn2)n1 (configuration not stated) | -4.34%

Row | SMILES | cytotoxicity at 10 µM
43 | c1cnc2[nH]c(C3CCCNC3)c(CN3CCCOCC3)c2c1 (configuration not stated) | -1.43%
44 | Cc1nc(COC[C@H]2CC[C@H]3[C@H](CCN3C(N)=O)O2)cs1 | -81.2%
45 | O=C(c1c(F)cccc1F)N1CCOCC1 | 5.33%
46 | O=C(c1ccc2c(c1)CCC2)N1CC[C@H](O)[C@]2(CCCO2)C1 | -8.97%
47 | CC(=O)N1CCc2nc(-c3ccccc3)nc(NC(C)C)c2CC1 | -119%
48 | COC(=O)CN1CCSC(c2ccccc2)C1 (configuration not stated) | 17.8%
49 | Cc1cnc(C(=O)N2CCc3ncnc(-c4cnn(C)c4)c3CC2)cn1 | 0.588%
50 | CCN(C)c1ccc(CNS(=O)(=O)C2CCOCC2)cc1F | 10.3%
51 | CC(=O)N1CCCC1C(=O)NCCOc1cc(C)cc(C)c1 (configuration not stated) | -10.5%
52 | Cn1cc(NC(=O)CNC(=O)N2CCN(c3cccc(Cl)c3)CC2)cn1 | 2.93%
53 | Cc1ccccc1C(CNc1ncnc2c1CCNCC2)N(C)C (configuration not stated) | 21.5%
54 | O=C(NCC1(O)CCCC1)c1ccc2nsnc2c1 | -5.37%
55 | Cc1ccccc1C(C(=O)NCCSC(C)C)N(C)C (configuration not stated) | 9.38%
56 | CCN(c1ccccc1C(=O)O)S(=O)(=O)c1cccc2cccnc12 | 1.28%
57 | CCn1cnnc1CNC(=O)N1CCCN(C(C)=O)CC1 | 1.18%
58 | c1cc(-c2c[nH]c([C@@H]3COCCN3Cc3ncc[nH]3)n2)ccn1 | 4.99%
59 | Cc1cnc2n1CCN(C)C21CCN(CC2CC2)CC1 | 7.34%
60 | CNc1ncccc1CN1CCCCC1c1cc(C)n2ccnc2n1 (configuration not stated) | -2.17%
61 | COc1ccc(CCNC(=O)C(C)Nc2cccc(C)c2C)cc1 (configuration not stated) | -5.91%
62 | COc1ccccc1C1Cn2c(C)cnc2CN1Cc1c[nH]nc1C (configuration not stated) | 2.79%
63 | Cc1ccccc1CC1(CO)CCCN(c2ncccc2C#N)C1 (configuration not stated) | -1.16%

Row | SMILES | cytotoxicity at 10 µM
64 | Cc1cnc(C(C)(C)NC(=O)NCc2cccnc2OC(C)C)s1 | 8.46%
65 | N#Cc1cccc(CN2C[C@H](OCC3CCOCC3)[C@H]3COC[C@H]32)c1 | -0.82%
66 | CC(=O)N(Cc1noc(C)n1)C1CCN(CC2(O)CCCCC2)C1 (configuration not stated) | 5.69%
67 | COCCC(=O)N1CCC2(COCc3cnc(N4CCOCC4)nc32)C1 (configuration not stated) | 2.21%
68 | Cc1cc2c(=O)n3c(nc2s1)CCN(C(=O)c1scnc1C)CC3 | -0.774%
69 | CN(C)Cc1nnc(C2CCCN(c3cc(C(F)(F)F)ccn3)C2)n1C (configuration not stated) | -11.9%
70 | CS(=O)(=O)N1CC(c2nc[nH]n2)c2cc(C(=O)NC3CC3)ccc21 (configuration not stated) | -158%
71 | COCC(NC1CCSCC1)c1ccnn1C (configuration not stated) | 13.5%
72 | COC(=O)CCC(=O)N1CCc2nc(C(=O)N(C)C)sc2CC1 | 18.7%
73 | CCOc1ccc(C(=O)N(CCOC)Cc2c(C)nn(CC)c2C)o1 | -2.99%
74 | CC(C)Sc1ccc(C(C)Nc2nc3c(cnn3C)c(=O)[nH]2)cc1 (configuration not stated) | 21.4%
75 | CSCc1cccc(S(=O)(=O)N2CCCCCC2)c1 | 6.91%
76 | Cn1cnnc1-c1cncc(NCc2cccc3c2OC(C)(C)C3)c1 | 7.84%
77 | O=c1cc(CN2CCCC2)nc2n1CCCN(CC1CCOCC1)C2 | 9.97%
78 | Cc1ccc(CN(CCCn2ccnc2)Cc2cccs2)s1 | -17.6%
79 | COc1cc(CN(C)Cc2ccncc2)c(SC)cc1OC | 5.54%
80 | CC(C)OC(=O)N1CCC(Cc2cccc(C(N)=O)c2)C1 (configuration not stated) | 7.56%
81 | CC(C)(C)S(=O)(=O)c1ccc(N2CCC(n3cncn3)CC2)cn1 | 3.94%
82 | CSc1ccc(CCNC(=O)Cc2c(C)n[nH]c2C)cc1 | 1.02%

— ChEMBL document CHEMBL4513216, “Probing the Open Global Health Chemical Diversity Library for Multistage-Active Starting Points for Next-Generation Antimalarials” (ACS Infect Dis, 2020)
